What follows are compounds tested against Prothrombin (Homo sapiens, UniProt P00734) (assay: Inhibition of thrombin (unknown origin) using CH3SO2-D-Cha-Gly-Arg-pNA.AcOH as substrate measured every 20 sec for 30 mins in presence of NaCl by UV-Visible spectrophotometric method).
Procedure, shortened: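 Kinetic chromogenic assay at 25 ± 0.2 °C in 0.02 M Hepes, 0.154 M NaCl (Na⁺ for enzyme activation), final DMSO 6.5 %, pH 7.4 ± 0.05. Thrombin about 8-12 nM final, substrate 100 µM final, inhibitor 0.5-10× preliminary IC50. Enzyme added last to premixed substrate and inhibitor, A405 read. Rates gave dose-response IC50, then Ki via Cheng-Prusoff, and ΔG = RTlnKi.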

How did the Ki turn out when `N=C(N)c1ccc(CNC(=O)[C@@H]2CCCN2C(=O)CCc2ccccc2)cc1` was run?
The Ki was 0.72 µM.

Which Ki does the source give for `CS(=O)(=O)N1CCC[C@H]1C(=O)NCc1ccc(C(=N)N)cc1` here?
Its Ki is 68 µM.

Which Ki does the source give for `CCN1CCC[C@H]1C(=O)NCc1ccc(C(=N)N)cc1` here?
Its Ki is 250 µM.

For `CC(C)(C)CC(=O)N1CCC[C@H]1C(=O)NCc1ccc(C(=N)N)cc1`, which Ki is on record?
The Ki was 4.2 µM.

For `CC(C)(C)OC(=O)N1CCC[C@H]1C(=O)NCc1ccc(C(=N)N)cc1`, which Ki is on record?
Its Ki is 11.9 µM.

For `N=C(N)c1ccc(CNC(=O)[C@@H]2CCCN2C(=O)C(F)F)cc1`, which Ki is on record?
Its Ki is 17.9 µM.

How did the Ki turn out when `N=C(N)c1ccc(CNC(=O)[C@@H]2CCCN2C(=O)NCc2ccccc2)cc1` was run?
Its Ki is 14.5 µM.

Which Ki does the source give for `N=C(N)c1ccc(CNC(=O)[C@@H]2CCCN2C(N)=O)cc1` here?
The Ki was 59 µM.

With `N=C(N)c1ccc(CNC(=O)[C@@H]2CCCN2C(=O)OCc2ccccc2)cc1` as the compound, how does the Ki read?
Its Ki is 4 µM.

How did the Ki turn out when `N=C(N)c1ccc(CNC(=O)[C@@H]2CCCN2S(N)(=O)=O)cc1` was run?
Its Ki is 163 µM.

`N=C(N)c1ccc(CNC(=O)[C@@H]2CCCN2C(=O)CF)cc1` was tested. Which Ki did it give?
The Ki was 44 µM.

`CC(=O)N1CCC[C@H]1C(=O)NCc1ccc(C(=N)N)cc1` was tested. Which Ki did it give?
The Ki was 68 µM.

For `N=C(N)c1ccc(CNC(=O)[C@@H]2CCCN2C(=O)C(F)(F)F)cc1`, which Ki is on record?
The Ki was 13.5 µM.

How did the Ki turn out when `CC(C)(C)NC(=O)N1CCC[C@H]1C(=O)NCc1ccc(C(=N)N)cc1` was run?
The Ki was 36 µM.

How did the Ki turn out when `N=C(N)c1ccc(CNC(=O)[C@@H]2CCCN2S(=O)(=O)C(F)(F)F)cc1` was run?
Its Ki is 7.1 µM.

Reference: ChEMBL document CHEMBL4041515, “Modulating hydrogen-bond basicity within the context of protein-ligand binding: A case study with thrombin inhibitors that reveals a dominating role for desolvation” (Eur J Med Chem, 2017)
